Laboratory results published in ChEMBL document CHEMBL4177701, “A novel series of enoyl reductase inhibitors targeting the ESKAPE pathogens, Staphylococcus aureus and Acinetobacter baumannii” (Bioorg Med Chem, 2018).
Values after ≈ are worked out from the molar mass of the structure shown. Blank lines part the entries; values can stand above or below the molecule they belong to. Active and inactive are the calls of the source. The rule behind the calls is not given here.

Assays:
[1] = Solubility of the compound; format: physicochemical
[2] = test system: HepG2; test: Cytotoxicity against human HepG2 cells assessed as reduction in cell viability after 24 hrs in presence of 10% FBS by MTT assay; format: cell-based; settings: HepG2, 24 h
In short: (§1)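 HepG2 cells in EMEM with either 10% FBS or 0.5% FBS plus 10% Cell-Ess serum replacement. Seeded at 25,000 cells/well and incubated overnight at 37 °C, 5% CO2. Treated 24 h at 100–3 μg/mL, with matched DMSO controls. MTT added for 2 h, formazan extracted in DMSO, absorbance read at 570 nm. Run in duplicate; IC50 taken from the viability plot against the DMSO control.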

[3] = test system: Staphylococcus aureus; test: Antibacterial activity against Staphylococcus aureus RN4220 over-expressing FabI by microbroth dilution method; format: functional
In short: (§2)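 Broth microdilution MIC; reported value is mean of at least two runs, within two-fold experimental uncertainty.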

[4] = test system: HepG2; test: Cytotoxicity against human HepG2 cells assessed as reduction in cell viability after 24 hrs in presence of 0.5% FBS by MTT assay; format: cell-based; settings: HepG2, 24 h; in short: as §1
[5] = test system: Acinetobacter baumannii ATCC 19606 = CIP 70.34 = JCM 6841; test: Binding affinity to Acinetobacter baumannii 2208 ATCC 19606 FabI by SPR assay
[6] = Inhibition of Acinetobacter baumannii 2208 ATCC 19606 FabI using crotonyl-CoA as substrate in presence of NADPH/NADH after 10 mins by fluorescence assay; parameters: species or system Acinetobacter baumannii ATCC 19606 = CIP 70.34 = JCM 6841
In short: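 AbFabI, 200 nM, in 50 mM MES/100 mM NaCl with 200 μM NADH, 0.1 mg/mL BSA and 0.01% triton. Reaction started with 300 μM crotonyl-CoA. NADH fluorescence read at 340/460 nm. Compounds tested at 0.4 nM–200 μM. Initial 10-min slopes were compared with a DMSO no-compound control. At least two independent experiments, each in duplicate; two-fold uncertainty.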

[7] = test system: Acinetobacter baumannii; test: Synergistic antibacterial activity against Acinetobacter baumannii 2208 ATCC 19606 in presence of colistin by checkerboard method; format: functional; settings: ATCC 19606 = CIP 70.34 = JCM 6841 2208
[8] = test system: Staphylococcus aureus; test: Selectivity ratio of MIC for Staphylococcus aureus RN4220 over-expressing FabI to MIC for Staphylococcus aureus RN4220; format: functional
[9] = test system: Acinetobacter baumannii; test: Synergistic antibacterial activity against MDR Acinetobacter baumannii ATCC BAA-1605 assessed as fold reduction in colistin MIC by checkerboard method; format: functional
[10] = test system: Acinetobacter baumannii; test: Antibacterial activity against Acinetobacter baumannii 2208 ATCC 19606 by microbroth dilution method; format: functional; settings: ATCC 19606 = CIP 70.34 = JCM 6841 2208
In short: (§3)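 Microbroth dilution MIC; each value is the mean of at least two runs, within two-fold experimental uncertainty.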

[11] = target: T1, Enoyl-[acyl-carrier-protein] reductase [NADPH] FabI (Staphylococcus aureus, UniProt Q6GI75); test: Competitive inhibition of Staphylococcus aureus subsp. aureus Rosenbach ATCC 43300 FabI using crotonyl-CoA as substrate in presence of NADPH/NADH after 10 mins by fluorescence assay
T1 sequence (Q6GI75 whole entry): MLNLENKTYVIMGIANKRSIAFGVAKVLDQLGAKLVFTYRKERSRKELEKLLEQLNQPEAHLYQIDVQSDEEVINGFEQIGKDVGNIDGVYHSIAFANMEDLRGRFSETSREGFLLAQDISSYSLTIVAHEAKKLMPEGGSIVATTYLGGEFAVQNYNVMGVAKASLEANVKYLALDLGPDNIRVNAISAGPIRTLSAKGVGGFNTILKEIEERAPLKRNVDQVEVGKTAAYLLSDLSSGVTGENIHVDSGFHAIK

[12] = target: T2, Enoyl-[acyl-carrier-protein] reductase [NADPH] FabI (Staphylococcus aureus) (UniProt Q6GI75); test: Binding affinity to Staphylococcus aureus subsp. aureus Rosenbach ATCC 43300 FabI by SPR assay
T2 sequence (whole entry): T1 sequence (Q6GI75 whole entry)

[13] = test system: Acinetobacter baumannii; test: Synergistic antibacterial activity against MDR Acinetobacter baumannii ATCC BAA-1605 assessed as fractional inhibitory concentration in presence of colistin by checkerboard method; format: functional
[14] = test system: Escherichia coli; test: Antibacterial activity against Escherichia coli BW25113 mutant by microbroth dilution method; format: functional; in short: as §2
[15] = test system: Staphylococcus aureus; test: Antibacterial activity against Staphylococcus aureus Newman by microbroth dilution method; format: functional; in short: as §3
[16] = test system: Acinetobacter baumannii; test: Synergistic antibacterial activity against MDR Acinetobacter baumannii ATCC BAA-1605 in presence of colistin by checkerboard method; format: functional
In short: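 Checkerboard broth dilution in tryptic soy broth. Colistin 4 to 0.03 μg/mL against analog 100 to 0.19 μg/mL, crossed. Clear wells scored. ΣFIC = C/MIC(compound) + C/MIC(partner); <0.5 synergy, 0.5–2 indifference, >2 antagonism.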

[17] = test system: Acinetobacter baumannii; test: Synergistic antibacterial activity against MDR Acinetobacter baumannii ATCC BAA-1605 assessed as colistin MIC by checkerboard method; format: functional
[18] = test system: Acinetobacter baumannii; test: Synergistic antibacterial activity against Acinetobacter baumannii 2208 ATCC 19606 assessed as colistin MIC by checkerboard method; format: functional; settings: ATCC 19606 = CIP 70.34 = JCM 6841 2208
[19] = Competitive inhibition of Acinetobacter baumannii 2208 ATCC 19606 FabI using crotonyl-CoA as substrate in presence of NADPH/NADH after 10 mins by fluorescence assay; parameters: species or system Acinetobacter baumannii ATCC 19606 = CIP 70.34 = JCM 6841
[20] = test system: Acinetobacter baumannii; test: Synergistic antibacterial activity against Acinetobacter baumannii 2208 ATCC 19606 assessed as fractional inhibitory concentration in presence of colistin by checkerboard method; format: functional, ATCC 19606 = CIP 70.34 = JCM 6841 2208
[21] = test system: Staphylococcus aureus; test: Antibacterial activity against Staphylococcus aureus RN4220 by microbroth dilution method; format: functional; in short: as §2
[22] = test system: Staphylococcus aureus; test: Antibacterial activity against methicillin-resistant Staphylococcus aureus subsp. aureus Rosenbach ATCC 43300 by microbroth dilution method; format: functional; in short: as §2
[23] = test system: Acinetobacter baumannii; test: Synergistic antibacterial activity against Acinetobacter baumannii 2208 ATCC 19606 in presence of polymixin B by checkerboard method; format: functional; settings: ATCC 19606 = CIP 70.34 = JCM 6841 2208
[24] = test system: Acinetobacter baumannii; test: Synergistic antibacterial activity against Acinetobacter baumannii 2208 ATCC 19606 assessed as polymixin B MIC by checkerboard method; format: functional; settings: ATCC 19606 = CIP 70.34 = JCM 6841 2208
[25] = test system: Acinetobacter baumannii; test: Synergistic antibacterial activity against Acinetobacter baumannii 2208 ATCC 19606 assessed as fractional inhibitory concentration in presence of polymixin B by checkerboard method; format: functional, ATCC 19606 = CIP 70.34 = JCM 6841 2208

- solubility [1]: Insoluble
SMILES: O=C(Cc1ccccc1)N1CCC(c2ccccc2)C1 (stereo not drawn)

SMILES: COc1ccccc1C1CCN(C(=O)Cc2ccccc2Cl)C1 (racemic)
- IC50 [2]: 75 mg/L
- MIC [3]: 50 mg/L (≈ 152 µM)
- IC50 [4]: 39 mg/L
- Activity [5]: Active
- IC50 [6]: 3.6 µM
- MIC [7]: 12.5 mg/L
- Selectivity ratio [8]: 4
- fold change (FC) [9]: 10
- MIC [10]: > 200 mg/L
- Ki [11]: 0.2 µM
- Activity [12]: Active
- FIC [13]: 0.25
- MIC [14]: > 200 mg/L
- MIC [15]: 75.8 µM (≈ 25 µg/mL)
- MIC [16]: 25 mg/L
- MIC [17]: 0.39 mg/L
- MIC [18]: 0.39 mg/L
- Ki [19]: 1.8 µM
- FIC [20]: 0.19

SMILES: O=C(Cc1c(F)cccc1F)N1CCC(c2ccccc2)C1 (racemic)
- IC50 [2]: 237 mg/L
- MIC [3]: > 200 mg/L
- IC50 [4]: > 200 mg/L
- Activity [5]: Active
- IC50 [6]: 6.9 µM
- MIC [7]: 25 mg/L
- MIC [21]: 50 mg/L (≈ 166 µM)
- MIC [10]: > 200 mg/L
- Ki [11]: 0.7 µM
- Activity [12]: Active
- MIC [14]: > 200 mg/L
- MIC [22]: > 200 mg/L
- MIC [15]: 166 µM (≈ 50 µg/mL)
- MIC [18]: 0.19 mg/L
- Ki [19]: 3.5 µM
- FIC [20]: 0.25

SMILES: O=C(Cc1ccccc1Cl)N1CCC(c2ccccc2)C1 (racemic)
- IC50 [2]: 79 mg/L
- IC50 [4]: 55 mg/L
- Activity [5]: Active
- IC50 [6]: 3.1 µM
- MIC [7]: 12.5 mg/L
- Selectivity ratio [8]: 4
- MIC [23]: 50 mg/L
- fold change (FC) [9]: 10
- MIC [10]: > 200 mg/L
- Ki [11]: 4 µM
- Activity [12]: Active
- MIC [24]: 3.75 mg/L
- FIC [25]: 0.28
- FIC [13]: 0.25
- MIC [15]: 41.7 µM (≈ 12.5 µg/mL)
- MIC [16]: 25 mg/L
- MIC [17]: 0.78 mg/L
- MIC [18]: 0.39 mg/L
- Ki [19]: 1.6 µM
- FIC [20]: 0.31

SMILES: O=C(Cc1c(F)cccc1Cl)N1CCC(c2ccc3c(c2)OCO3)C1 (racemic)
- Activity [5]: Active
- IC50 [6]: > 200 µM
- Selectivity ratio [8]: >4
- MIC [21]: 25 mg/L (≈ 69.1 µM)
- MIC [10]: > 200 mg/L
- Ki [11]: 0.7 µM
- Activity [12]: Active
- MIC [14]: > 200 mg/L
- MIC [22]: > 200 mg/L
- MIC [15]: 69.1 µM (≈ 25 µg/mL)
- Ki [19]: > 100 µM

SMILES: O=C(Cc1ccccc1F)N1CCC(c2ccccc2)C1 (racemic)
- IC50 [2]: 160 mg/L
- MIC [3]: 200 mg/L (≈ 706 µM)
- IC50 [4]: 76 mg/L
- Activity [5]: Active
- IC50 [6]: 3.9 µM
- MIC [7]: 25 mg/L
- MIC [21]: 50 mg/L (≈ 176 µM)
- MIC [10]: > 200 mg/L
- Ki [11]: 1.9 µM
- Activity [12]: Active
- MIC [14]: > 200 mg/L
- MIC [22]: 100 mg/L (≈ 353 µM)
- MIC [15]: 176 µM (≈ 50 µg/mL)
- MIC [18]: 0.19 mg/L
- Ki [19]: 2 µM
- FIC [20]: 0.25
